Measurements of several laboratories.
Compare with care: the assays were run in different laboratories.
Target: Serine/threonine-protein kinase 36 (STK36, Homo sapiens, UniProt Q9NRP7)
One construct used (Q9NRP7 1-1315): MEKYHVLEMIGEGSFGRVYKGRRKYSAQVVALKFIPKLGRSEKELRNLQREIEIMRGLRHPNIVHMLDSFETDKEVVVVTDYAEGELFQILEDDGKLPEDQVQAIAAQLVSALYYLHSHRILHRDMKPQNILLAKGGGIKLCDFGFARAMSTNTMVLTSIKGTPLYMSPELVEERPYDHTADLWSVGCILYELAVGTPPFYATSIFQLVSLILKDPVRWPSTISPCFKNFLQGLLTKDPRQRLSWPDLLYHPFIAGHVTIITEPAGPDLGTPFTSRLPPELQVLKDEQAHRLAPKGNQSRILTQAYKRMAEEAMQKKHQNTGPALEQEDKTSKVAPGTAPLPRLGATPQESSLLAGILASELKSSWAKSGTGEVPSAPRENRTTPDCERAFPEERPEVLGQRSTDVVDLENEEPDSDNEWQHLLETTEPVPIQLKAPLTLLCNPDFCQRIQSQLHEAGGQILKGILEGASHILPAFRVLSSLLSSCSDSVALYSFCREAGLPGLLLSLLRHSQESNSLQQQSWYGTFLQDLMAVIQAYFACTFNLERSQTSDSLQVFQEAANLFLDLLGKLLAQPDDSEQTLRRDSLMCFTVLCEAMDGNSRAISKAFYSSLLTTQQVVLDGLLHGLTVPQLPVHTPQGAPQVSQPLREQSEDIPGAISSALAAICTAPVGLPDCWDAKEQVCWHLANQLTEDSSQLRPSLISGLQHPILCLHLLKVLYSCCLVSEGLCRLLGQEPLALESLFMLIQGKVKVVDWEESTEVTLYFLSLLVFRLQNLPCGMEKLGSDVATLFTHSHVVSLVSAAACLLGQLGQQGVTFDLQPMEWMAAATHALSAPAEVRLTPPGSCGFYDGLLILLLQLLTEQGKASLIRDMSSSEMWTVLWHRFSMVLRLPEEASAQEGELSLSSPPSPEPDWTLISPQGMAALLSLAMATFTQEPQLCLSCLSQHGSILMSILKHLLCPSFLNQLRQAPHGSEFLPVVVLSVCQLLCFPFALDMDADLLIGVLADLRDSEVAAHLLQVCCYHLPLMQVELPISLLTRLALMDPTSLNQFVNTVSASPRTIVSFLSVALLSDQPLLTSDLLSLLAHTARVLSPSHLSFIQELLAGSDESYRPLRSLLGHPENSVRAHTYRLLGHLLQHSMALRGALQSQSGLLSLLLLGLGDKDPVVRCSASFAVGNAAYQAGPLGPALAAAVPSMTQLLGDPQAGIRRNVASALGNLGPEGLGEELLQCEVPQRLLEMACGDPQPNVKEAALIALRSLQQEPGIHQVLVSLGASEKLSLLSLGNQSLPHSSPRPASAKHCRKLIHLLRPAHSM

C[C@@H]1CCN(c2nccc(-c3cnn4ncccc34)n2)C1
remaining binding (binding; 1 µM): 87%

COc1cnc(Nc2cccc(S(N)(=O)=O)c2)nc1N1CCN(c2ccccc2)CC1
remaining binding (binding; competition with immobilised ligand; 1 µM): 88%

COc1ccc2c(c1)O[C@H](c1ccc(OC)c(OC)c1)C[C@@H]2NC(=O)C1(c2ccc3c(c2)OC(F)(F)O3)CC1
remaining binding (cell-free assay; competition with immobilised ligand; 1 µM): 94%

O=C(NCCCN1CCOCC1)c1ccc(Nc2nccc(-c3cc4ccccc4s3)n2)cc1
remaining binding (binding; competition with immobilised ligand; 1 µM): 27%

CN(c1ccnc(CNc2nc(Nc3ccc4c(c3)CC(=O)N4)ncc2C(F)(F)F)n1)S(C)(=O)=O
remaining binding (cell-free assay; competition with immobilised ligand; 1 µM): 87%

O=C(NCC1CCOCC1)c1n[nH]cc1NC(=O)c1c(F)cccc1F
remaining binding (binding; competition with immobilised ligand; 1 µM): 98%

CC1CCCN1c1nccc(-c2cnn3ncccc23)n1 (stereo not shown)
remaining binding (binding; 1 µM): 100%

CO[C@H]1CC[C@H](CNc2ccc(S(=O)(=O)NC(=O)c3ccc(N4CCN(CC5=C(c6ccc(Cl)cc6)CC(C)(C)CC5)CC4)cc3Oc3cnc4[nH]ccc4c3)cc2[N+](=O)[O-])CC1
remaining binding (cell-free assay; competition with immobilised ligand; 1 µM): 71%

O=C(c1ccc(Nc2nccc(-c3cc4ccccc4s3)n2)cc1)N1CCC(N2CCCC2)CC1
remaining binding (binding; competition with immobilised ligand; 1 µM): 11%

CNC(=O)[C@@H]1CC[C@@H](n2c(-c3ccc4cnccc4c3)nc3ccc(C(=O)NCc4cccc(C(N)=O)c4)cc32)C1
remaining binding (binding; competition with immobilised ligand; 1 µM): 93%

CN(CCCC(F)(F)F)c1nccc(-c2cnn3ncccc23)n1
remaining binding (binding; 1 µM): 92%

C[C@@H](c1ccc(-n2cnc3c(N)ncnc32)cc1)N1CCc2nn(C)c(Cc3ccccc3)c2C1=O
remaining binding (binding; competition with immobilised ligand; 0.1 µM): 67%

COc1ccnn2ncc(-c3ccnc(N(C)C)n3)c12
remaining binding (binding; 1 µM): 81%

c1ccc(N2CCN(Cc3nc4ccccc4[nH]3)CC2)nc1
remaining binding (binding; competition with immobilised ligand; 1 µM): 84%

N[C@H]1CCN(c2nccc(-c3cnn4ncccc34)n2)C1
remaining binding (binding; 1 µM): 62%

O=C(c1ccc(Nc2ncc(Cl)c(-c3ccc(Cl)s3)n2)cc1)N1CCC(N2CCCC2)CC1
remaining binding (binding; competition with immobilised ligand; 1 µM): 3.9%

CCC(=O)N[C@@H]1CC[C@H](C(=O)N(C)c2ccc(-c3nc4ccccc4o3)cc2)C1
remaining binding (cell-free assay; competition with immobilised ligand; 1 µM): 82%

c1cncc(-c2cccc(Nc3nccc(NC4CCCCC4)n3)c2)c1
remaining binding (binding; competition with immobilised ligand; 10 µM): 49%

Cc1nc(N2CC[C@@H](O)C2)ncc1-c1cc(C(F)(F)F)cc2[nH]ncc12
remaining binding (binding; competition with immobilised ligand; 1 µM): 100%

CN(C)c1ncc(F)c(-c2cnn3ncccc23)n1
remaining binding (binding; 1 µM): 100%

Cc1cc(-n2nc(Cc3cc(F)cc(C(F)(F)F)c3)nc2C)ccc1C(N)=O
remaining binding (cell-free assay; competition with immobilised ligand; 1 µM): 100%

F[C@@H]1CCN(c2nccc(-c3cnn4ncccc34)n2)C1
remaining binding (binding; 1 µM): 90%
